A selection: hits, their analogues and other compounds. The true share with any hit is near 4.8%.
Calb FLC – affects C. albicans growth with fluconazole; growth inhibition, % (concentration not given with the values); C. albicans CaCi-2 (fluconazole-resistant clinical isolate) + fluconazole, Alamar Blue growth, 48 h; AID 1979; hit rate 0.57% among 300,000;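 active = growth inhibition above about 58% in most replicates, limit read from the data, passing the limit was not always enough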;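 note: all wells also contain fluconazole at 8 µg/ml as a sub-toxic cotreatment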
ATG4B inh – blocks human ATG4B protease cleavage of LC3 substrate. ATG4B cleavage of LC3-PLA2, NBD-HPC fluorescence, 1 h. inhibition, % at 8.33 µM. hit rate 0.51% among 340,000. AID 504462; in the data active = inhibition above about 40%
Target sequence (Q9Y4P1 whole entry, looked up): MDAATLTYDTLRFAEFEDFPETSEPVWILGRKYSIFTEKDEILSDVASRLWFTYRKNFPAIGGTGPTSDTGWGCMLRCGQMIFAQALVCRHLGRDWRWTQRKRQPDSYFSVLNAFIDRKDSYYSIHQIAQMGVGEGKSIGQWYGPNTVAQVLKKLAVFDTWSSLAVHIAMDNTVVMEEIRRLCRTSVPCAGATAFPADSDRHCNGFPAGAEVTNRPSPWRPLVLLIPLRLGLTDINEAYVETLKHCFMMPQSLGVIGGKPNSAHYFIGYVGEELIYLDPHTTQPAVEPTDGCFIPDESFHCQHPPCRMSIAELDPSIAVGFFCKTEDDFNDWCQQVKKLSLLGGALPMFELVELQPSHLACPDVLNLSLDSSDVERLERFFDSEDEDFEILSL
NLRP3 yeast inh – NALP3 inhibition in yeast; hit rate 0.39% among 330,000; AID 2825; Yeast reconstituted NLRP3/ASC/caspase-1, beta-gal luminescence, 24 h; inhibition, % at 10 µM;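 active = inhibition of 50% or more; inactive = inhibition below 50%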
NALP1 inh – NALP1 inhibition | AID 2071 | hit rate 0.61% among 280,000 | S. cerevisiae NALP1/ASC/caspase-1 growth, X-gal OD620, 72 h | inhibition, % at 10 µM; in the data active = inhibition mostly above about 24%, no sharp cut-off; inactive = mostly below about 32%
ALR inh – inhibitors of human sulfhydryl oxidase ALR | purified ALR, DTT oxidation, H2O2 HRP-luminol luminescence | AID 485317 | inhibition, % (no concentration beside the values) | hit rate 3.8% among 290,000 | P55789;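 active = mean replicate inhibition above about 79%, with every replicate also reaching it, limit read from the data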
Target sequence (P55789 whole entry, looked up): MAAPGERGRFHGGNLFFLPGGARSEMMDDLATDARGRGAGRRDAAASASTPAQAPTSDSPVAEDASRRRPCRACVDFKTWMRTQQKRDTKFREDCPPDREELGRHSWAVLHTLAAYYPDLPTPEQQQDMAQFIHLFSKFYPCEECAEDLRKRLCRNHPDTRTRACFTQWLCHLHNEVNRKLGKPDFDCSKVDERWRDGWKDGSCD
UCH37 inh – blocks the human deubiquitinase UCH37; Q9Y5K5; purified proteasome/UCH37, Ub-AMC cleavage fluorescence; inhibition, % (no concentration beside the values); hit rate 0.33% among 330,000; AID 588478;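 active = mean inhibition over replicate wells above about 20%, limit read from the data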
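Signal – fluorescence, ex 355 nm, em 460 nm · System – Proteasome-bound UCH37 · Input – 0.15 nM proteasome as dispensed · Timing – 30 min preincubation with enzyme, 25 min cleavage at room temperature · Read-out basis – percent inhibition of cleavage signal versus uninhibited and no-proteasome wells · Medium – Tris-HCl pH 7.4 with ATP-MgCl2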
ATG4B conf – confirmation of human ATG4B inhibitors; shares compounds with ATG4B inh; ATG4B protease fluorescent substrate cleavage assay; inhibition, % at 8.33 µM; hit rate 92% among 320; AID 504757; in the data active = inhibition above about 39%
PLA2 counter – counter-screen for ATG4B inhibitors: human phospholipase A2; purified PLA2, NBD-C6-HPC fluorescence, 45 min; inhibition, % at 8.33 µM; hit rate 66% among 1,600; shares compounds with ATG4B inh; in the data active = inhibition above about 50%
UCH37 confirm – reconfirmed inhibitor of human deubiquitinase UCH37; shares compounds with UCH37 inh; Proteasome-bound UCH37, Ub-AMC cleavage fluorescence; inhibition, % at 20 µM; hit rate 27% among 480; AID 624100;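 active = average inhibition over replicates above about 50%, so the earlier screening hit is confirmed, limit read from the data; inactive = the rest, counted as false positives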;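 note: based on cleavage rate fitted by regression over a 30 min kinetic read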
Hits are given with their value; n = inactive; u = inconclusive; x = not tested or not shown; ! = a repeat was not active.

SMILES | Calb FLC | ATG4B inh | NLRP3 yeast inh | NALP1 inh | ALR inh | UCH37 inh | UCH37 confirm | others
CC(=NOCON=C(C)c1ccc(F)cc1F)c1ccc(F)cc1F | x | x | x | x | x | n | x
O=C(NN=Cc1ccccc1)c1ccc(N2CCCC2=O)cc1 | x | x | x | x | x | n | x
COC(=O)c1cc(C)nc2c1C(=O)C(=O)C=C2N1CCOCC1 | n | 75 | n | n | n | 100 | 100 | ATG4B conf=n;PLA2 counter=n
COc1ccc(C=NN2CCN(C3c4ccccc4-c4ccccc43)CC2)cc1OC | x | x | x | x | x | n | x
Cc1ccc(-n2c(SCC(=O)NNC(=S)Nc3ccccc3)nc3ccccc3c2=O)cc1 | n | 78 | n | n | n | n | x | PLA2 counter=82
Cc1cc(C)nc(NN=Cc2ccncc2)n1 | x | x | x | x | x | n | x
CCOc1ccc(C(=O)C2CCN(CC(=O)Nc3ccccc3N3CCOCC3)CC2)cc1 | n | 44 | n | n | n | n | x | ATG4B conf=65;PLA2 counter=n
Cc1ccc(C)c(N2CCN(C(=O)CCn3c(=S)[nH]c4cc5c(cc4c3=O)OCO5)CC2)c1 | n | 51 | n | n | n | n | x | PLA2 counter=50
N#Cc1cc(N)c(Nc2ccccc2)cc1C#N | n | n | n | n | n | n | x
S=c1[nH]nc(-c2ccco2)n1N=Cc1ccc(Cl)cc1 | x | x | x | x | x | n | x
O=C(CNC(=O)C12CC3CC(CC(C3)C1)C2)NN=Cc1ccccn1 | x | x | x | x | x | n | x
COc1ccccc1NC(=O)C(=O)NN=C(C)CC(=O)Nc1ccccn1 | x | x | x | x | x | n | x
COc1ccc(Nc2cc(C(=O)NCCCN3CCOCC3)c3ccccc3n2)cc1 | n | n | n | n | n | n | x
CCCCCCCCCCCCCCCC[n+]1ccccc1 | x | 59! | x | x | x | 79 | 97 | ATG4B conf=39;PLA2 counter=n
CCOC(=O)N1CCC(NC(=O)C2CCN(Cc3nc(-c4ccc(CC)cc4)oc3C)CC2)CC1 | x | n | x | x | x | n | x
O=C(Oc1ccc(C=NNC(=O)c2ccccn2)cc1)c1cccc(F)c1 | x | x | x | x | x | n | x
Cc1ccccc1N1CCN(C(=O)NCc2cccc(Cl)c2)CC1 | n | 61 | n | n | n | n | x | PLA2 counter=73
O=C(NN1C(=O)/C(=C/C=C/c2ccco2)SC1=S)c1ccncc1 | n | 54 | n | x | n | n | x | ATG4B conf=65;PLA2 counter=n
CCC(NC(=S)NCc1ccc(F)cc1)c1ccc(C(C)C)cc1 (configuration not stated) | n | 54 | n | n | n | n | x | PLA2 counter=77
COc1cc(/C=N/O)cc(Cl)c1OC | n | n | n | n | n | x | x
NC(=S)NN=Cc1cc([N+](=O)[O-])ccc1OCCOc1ccccc1 | x | x | x | x | x | n | x
Cc1[nH][nH]c(=O)c1C(c1ccc(-c2cccc(Cl)c2)o1)c1c(C)[nH][nH]c1=O | n | n | n | x | n | 81 | 84
Cc1ccc(-c2cc(C(=O)Nc3ccncc3)c3ccccc3n2)cc1 | n | n | n | x | x | n | x
COc1ccc2nc(C)cc(Nc3ccc(N4CCOCC4)cc3)c2c1 | n | n | n | n | n | n | x
CN1C(=O)/C(=C/C=C2/CCCN2C)N(C)C1=S | n | n | n | n | n | 34 | n
SMILES | Calb FLC | ATG4B inh | NLRP3 yeast inh | NALP1 inh | ALR inh | UCH37 inh | UCH37 confirm | others
O=C1[C@H](Cc2ccccc2)NCC=CC[C@H](c2ccc(Cl)cc2)N1Cc1ccc(Cl)cc1 | x | 45 | x | x | x | n | x | PLA2 counter=81
Cc1oc(-c2ccccc2F)nc1CS(=O)(=O)CC(=O)NCc1ccccc1Cl | n | 49 | n | n | n | n | x | PLA2 counter=67
CC(=NNC1=NCCN1)c1ccccc1 | x | x | x | x | x | n | x
CC1(C)Cc2c(sc3c2c(=N)n(Cc2ccco2)c(=O)n3CC(=O)Nc2cccc(Cl)c2)CO1 | n | 53 | n | n | n | n | x | PLA2 counter=60
c1ccc2sc(-c3ccncc3)nc2c1 | n | n | n | n | n | n | x
O=C(Nc1ncc2c(n1)CC(c1ccccc1)CC2=O)c1ccco1 (configuration not stated) | n | n | n | n | n | n | x
COC(=O)c1ccc(-c2ccc(C(c3c(C)[nH][nH]c3=O)c3c(C)[nH][nH]c3=O)o2)cc1 | n | n | n | n | n | 45 | 67
Cc1ccccc1S(=O)(=O)N=C(c1ccccc1)N(C)C | x | x | x | x | x | n | x
O=C(O)c1cccc(-c2ccc(C=Nn3cnc4sc5c(c4c3=O)CCCC5)o2)c1 | x | x | x | x | x | n | x
Cc1[nH][nH]c(=O)c1C(c1ccc(-c2cccc(C(=O)O)c2)o1)c1c(C)[nH][nH]c1=O | n | n | n | n | n | 44 | 71
O=C1CCCC2=C1C(c1ccncc1)c1c(nc(SCc3ccccc3Cl)[nH]c1=O)N2 (configuration not stated) | x | 77 | n | n | n | n | x | PLA2 counter=81
Cc1cc(Cl)ccc1Oc1ccc(C(N)=O)cc1[N+](=O)[O-] | n | 53 | n | n | n | n | x | PLA2 counter=n
O=C(Nc1sc2c(c1C(=O)O)CCCCC2)c1ccco1 | n | n | n | n | n | n | x
CCCNS(=O)(=O)c1ccc(OCC(=O)NCCC2=CCCCC2)cc1 | n | n | n | n | n | 36 | n
O=C(/C=C/N1CCOCC1)c1cc2ccccc2o1 | n | 65 | n | n | n | n | x | PLA2 counter=n
S=c1[nH]nc(-c2ccncc2)n1N=Cc1cccc(Cl)c1 | x | x | x | x | x | n | x
COC(=O)COc1ccc(S(=O)(=O)NCCC2=CCCCC2)cc1C | n | n | n | n | n | 55 | 60
Cc1ccc(CN2CCN(N=Cc3sccc3C)CC2)c(C)c1 | x | x | x | x | x | n | x
O=C(O)CC1S/C(=N\N=C/c2ccccc2)N(c2ccc(O)cc2)C1=O (configuration not stated) | n | n | n | n | n | x | x
Cn1c(N)c(C(C[N+](=O)[O-])c2ccccc2Cl)c(=O)n(C)c1=O (configuration not stated) | n | n | n | x | x | n | x
CN(C)S(=O)(=O)c1ccc(C(=O)Nc2nnc(-c3cccs3)o2)cc1 | n | n | n | n | n | 52 | n
COC(=O)NN=Cc1cc2c(cc1Br)OCO2 | x | x | x | x | x | n | x
CC(=O)N(N=C1Sc2ccccc2C1=O)c1ccc(C)cc1C | x | x | x | x | x | 35 | n
O=C(CC(=NNC(=O)c1ccccc1Br)C(F)(F)F)c1cccs1 | x | x | x | x | x | n | x
COc1cccc(NC(=O)NCCc2ccc(Cl)cc2)c1 | n | n | n | n | n | n | x
SMILES | Calb FLC | ATG4B inh | NLRP3 yeast inh | NALP1 inh | ALR inh | UCH37 inh | UCH37 confirm | others
O=C1NNC(c2ccccc2)=N/C1=C\c1ccccc1Cl | x | n | x | n | x | 34 | 74
N#Cc1c(N2CCCC2)nc(N)c2c(N)nc(N3CCCC3)cc12 | n | 74 | n | n | n | 31 | n | ATG4B conf=n;PLA2 counter=n
CC(CC1(O)C(=O)N(C)c2ccccc21)=NO (configuration not stated) | x | x | x | x | x | n | x
O=c1cc(-c2ccccc2)nc2c(-c3ccccc3)c(C(F)(F)F)[nH]n12 | n | n | n | n | x | n | x
COc1ccccc1N(N=C1Sc2ccccc2C1=O)C(C)=O | x | x | x | x | x | 71 | n
c1ccc(-c2csc(NNC3=NCCCCC3)n2)cc1 | n | n | n | n | u | n | x
Cc1cc(=O)[nH]c2ccc(Cc3ccccc3)cc12 | x | n | x | x | x | n | x

Bioassay records: PubChem, several laboratories
